According to ChEMBL document CHEMBL4428067, “Drug Discovery against Psoriasis: Identification of a New Potent FMS-like Tyrosine Kinase 3 (FLT3) Inhibitor, 1-(4-((1H-Pyrazolo[3,4-d]pyrimidin-4-yl)oxy)-3-fluorophenyl)-3-(5-(tert-butyl)isoxazol-3-yl)urea, That Showed Potent Activity in a Psoriatic Animal Model” (J Med Chem, 2016):
Calls of active or inactive are those of the source. The rule behind the calls is not given here.

Tests used:
Mus musculus [1] = organism: Mus musculus; test: Antipsoriatic activity in K14-VEGF transgenic mouse model of psoriasis assessed as upper left quadrant FLT3+/CD11c+/B220+ pDC cells in psoriatic plaque lesion at 0.05% applied tropically over lesion for continuous 29 days by flow cytometric analysis (reference value: 36.1%); format: functional
[2] = molecular target: T1, Receptor-type tyrosine-protein kinase FLT3 (Mus musculus) (UniProt Q00342); test: (§1) Inhibition of FLT3 in Balb/c mouse BMDCs assessed as suppression of FLT3L-induced pDC formation measured as upper left quadrant cells level treated on day 9 post 9 days of FLT3L-stimulation measured after 24 hrs by CD11c PerCP and CD45R/B220 FITC staining based flow cytometric analysis (reference value: 45.8%); parameters: scale not given: the % may be the effect or the level left
T1 sequence (whole entry): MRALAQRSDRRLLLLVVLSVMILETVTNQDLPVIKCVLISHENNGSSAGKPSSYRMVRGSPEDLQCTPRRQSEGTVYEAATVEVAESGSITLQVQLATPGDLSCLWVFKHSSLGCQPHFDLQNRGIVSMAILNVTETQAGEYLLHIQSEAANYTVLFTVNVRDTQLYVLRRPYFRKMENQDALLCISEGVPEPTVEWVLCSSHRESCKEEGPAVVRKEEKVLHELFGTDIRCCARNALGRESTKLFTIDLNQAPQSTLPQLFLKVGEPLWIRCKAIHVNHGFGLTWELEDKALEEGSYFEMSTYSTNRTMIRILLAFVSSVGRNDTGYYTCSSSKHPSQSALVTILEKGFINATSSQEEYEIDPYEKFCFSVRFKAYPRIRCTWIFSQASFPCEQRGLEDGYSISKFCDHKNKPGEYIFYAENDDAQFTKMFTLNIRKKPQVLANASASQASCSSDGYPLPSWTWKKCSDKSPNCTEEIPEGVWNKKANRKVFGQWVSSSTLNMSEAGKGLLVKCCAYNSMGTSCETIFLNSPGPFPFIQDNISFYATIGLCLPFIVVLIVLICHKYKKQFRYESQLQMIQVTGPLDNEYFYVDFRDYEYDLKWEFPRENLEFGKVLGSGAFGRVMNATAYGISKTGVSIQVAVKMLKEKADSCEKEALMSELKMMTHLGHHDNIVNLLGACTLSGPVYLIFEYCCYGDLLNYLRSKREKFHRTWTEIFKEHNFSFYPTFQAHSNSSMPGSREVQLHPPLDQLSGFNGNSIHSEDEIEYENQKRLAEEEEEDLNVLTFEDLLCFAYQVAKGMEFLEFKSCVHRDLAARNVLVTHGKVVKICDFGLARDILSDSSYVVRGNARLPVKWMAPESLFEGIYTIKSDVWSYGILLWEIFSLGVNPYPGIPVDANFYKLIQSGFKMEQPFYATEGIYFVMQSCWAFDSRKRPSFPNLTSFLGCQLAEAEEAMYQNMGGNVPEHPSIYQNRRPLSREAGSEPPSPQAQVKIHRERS
Procedure, shortened: (§2)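 BALB/c bone marrow cells were cultured at 1×10^6/ml with FLT3L in supplemented RPMI-1640 for 9 days. Compound in DMSO or 0.1% DMSO was added on day 9 for 24 h. Cells were stained for 30 min with CD11c PerCP plus B220 FITC (pDC: CD11c+ B220+) or MHC II FITC (mDC: CD11c+ MHC II+), then analysed by flow cytometry. Three independent experiments.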

[3] = molecular target: T1, Receptor-type tyrosine-protein kinase FLT3 (Mus musculus); test: as §1, with “mDC” for “pDC”, “right” for “left”, “I-A/I-E (MHC class II)” for “CD45R/B220”, “21%)” for “45.8%)”; parameters: scale not given: the % may be the effect or the level left; procedure, shortened: as §2
Mus musculus [4] = organism: Mus musculus; test: Antipsoriatic activity in K14-VEGF transgenic mouse model of psoriasis assessed as improvement of psoriatic symptoms at 0.05% applied tropically over lesion for continuous 21 days by macroscopic analysis relative to vehicle control; format: functional, organism-based
Procedure, shortened: (§3)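 Homozygous K14-VEGF mice, 3–4 months old, with moderate to serious psoriasis. Lesions smeared with cream with or without 0.05% compound for 3 weeks, then observed untreated for another 15 days. Head and neck photographed on days 0, 21 and 36 for macroscopic assessment.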

[5] = molecular target: T1, Receptor-type tyrosine-protein kinase FLT3 (Mus musculus); test: as §1, with “mDC” for “pDC”, “I-A/I-E (MHC class II)” for “CD45R/B220”, “31.8%)” for “45.8%)”; parameters: scale not given: the % may be the effect or the level left; procedure, shortened: as §2
BMDC = test: Decrease in IL23 level in Balb/c mouse BMDCs at 10 nM treated on day 9 post 9 days of FLT3L-stimulation measured after 12 hrs by ELISA; format: functional, cell-based
Procedure, shortened: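 BALB/c bone marrow cells were plated at 1×10^6/ml in RPMI-1640 with 10% FCS, 10^-4 M 2-ME, pyruvate, antibiotics and FLT3L for 9 days. On day 9, compound in DMSO or 0.1% DMSO was added. After 12 h, supernatant IFN-γ and IL-23 were measured by ELISA. Three independent experiments.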

[6] = molecular target: T1, Receptor-type tyrosine-protein kinase FLT3 (Mus musculus); test: as §1, with “mDC” for “pDC”, “lower” for “upper”, “I-A/I-E (MHC class II)” for “CD45R/B220”, “43.7%)” for “45.8%)”; parameters: scale not given: the % may be the effect or the level left; procedure, shortened: as §2
[7] = molecular target: T1, Receptor-type tyrosine-protein kinase FLT3 (Mus musculus); test: as §1, with “mDC” for “pDC”, “lower right” for “upper left”, “I-A/I-E (MHC class II)” for “CD45R/B220”, “3.49%)” for “45.8%)”; parameters: scale not given: the % may be the effect or the level left; procedure, shortened: as §2
Mus musculus [8] = organism: Mus musculus; test: Antipsoriatic activity in K14-VEGF transgenic mouse model of psoriasis assessed as decrease in Th17 cell formation in lymph node at 0.05% applied tropically over lesion for 29 days by flow cytometric analysis relative to vehicle-treated control; format: functional, organism-based
Procedure, shortened: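 K14-VEGF mice were treated topically for 29 days with 0.05% cream or vehicle. Lymph node cells were surface-stained with anti-CD4 PE, then fixed and permeabilised. They were stained with FITC anti-IL-17 and analysed by flow cytometry, three mice, mean ± SD.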

Mus musculus [9] = organism: Mus musculus; test: Antipsoriatic activity in K14-VEGF transgenic mouse model of psoriasis assessed as lower right quadrant DC cells expressing FLT3 and CD11c in psoriatic plaque lesion at 0.05% applied tropically over lesion for continuous 29 days by flow cytometric analysis (reference value: 8.88%); format: functional
Mus musculus [10] = organism: Mus musculus; test: Antipsoriatic activity in K14-VEGF transgenic mouse model of psoriasis assessed as reduction in focal parakeratinosis at 0.05% applied tropically over lesion for continuous 29 days by H and E staining method relative to vehicle control; format: functional, organism-based
Procedure, shortened: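 Homozygous K14-VEGF mice, 3–4 months old, with moderate to serious psoriasis; n=3 per group. Cream with 0.05% compound or vehicle cream smeared on lesions. Head and neck tissue sections taken after 29 days of treatment and HE-stained. Baker pathological score from 5 random fields, given as mean and SD. Epidermal thickness from 8 random fields, given as mean ± SEM.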

Mus musculus [11] = organism: Mus musculus; test: Antipsoriatic activity in K14-VEGF transgenic mouse model of psoriasis assessed as recurrence of psoriatic symptoms at 0.05% applied tropically over lesion for continuous 21 days measured after 15 days of last dosage by macroscopic analysis relative to vehicle control; format: functional, organism-based; procedure, shortened: as §3
[12] = molecular target: T1, Receptor-type tyrosine-protein kinase FLT3 (Mus musculus); test: as §1, with “right” for “left”, “14.9%)” for “45.8%)”; parameters: scale not given: the % may be the effect or the level left; procedure, shortened: as §2

## CC(C)(C)c1cc(NC(=O)Nc2ccc(Oc3ncnc4[nH]ncc34)c(F)c2)no1
Mus musculus [1]
  Activity: 9.6%
[2]
  Activity: 40.3%
[3]
  Activity: 16.7%
Mus musculus [4]
  Activity: Active
[5]
  Activity: 23.5%
BMDC
  inhibition: Active
[6]
  Activity: 54.7%
[7]
  Activity: 5.15%
Mus musculus [8]
  Activity: Active
Mus musculus [9]
  Activity: 2.1%
Mus musculus [10]
  Activity: Active
Mus musculus [11]
  Activity: inactive
[12]
  Activity: 7.84%
